Reference: ChEMBL document CHEMBL1641407, “Imidazo[4,5-d]thiazolo[5,4-b]pyridine based inhibitors of IKK2: synthesis, SAR, PK/PD and activity in a preclinical model of rheumatoid arthritis” (Bioorg Med Chem Lett, 2011)

What was measured:
Mus musculus [1] = assay: Antiinflammatory activity in po dosed BALB/c mouse assessed as inhibition of LPS-induced TNFalpha release administered for 5 hrs before LPS challenge measured after 6.5 hrs post dose by ELISA; format: functional, organism-based
Outline: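 BALB/c female mice, 6–8 weeks old, n = 7–8 per treatment. Compounds given by oral gavage at 30 and 100 mg/kg in PEG400/HCl/Tween80/water; controls received vehicle alone. Five hours later, E. coli O111:B4 LPS 50 µg/kg ip. Serum collected 90 min after LPS, TNF-α measured by ELISA. Drug exposure sampled 6.5 h post-dose. Mean ± standard error.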

Rattus norvegicus = assay: Total AUC in rat at 2 mg/kg, iv and 10 mg/kg, po; format: ADME, organism-based; conditions: in vivo
Mus musculus [2] = assay: Total AUC in mouse at 2 mg/kg, iv and 10 mg/kg, po; format: ADME, organism-based; conditions: in vivo
[3] = Volume of distribution at steady state in mouse at 2 mg/kg, iv and 10 mg/kg, po; format: ADME, organism-based; conditions: in vivo, read-out: Vdss
[4] = Half life in dog at 2 mg/kg, iv; format: ADME, organism-based, Canis lupus familiaris; parameters: dose 2 mg/kg, route intravenous; conditions: in vivo
Outline: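 Dog pharmacokinetics, iv dosing only, in vehicle PEG400:water 80:20.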

[5] = Half life in rat at 2 mg/kg, iv and 10 mg/kg, po; format: ADME, organism-based; conditions: in vivo
[6] = Cmax in rat at 2 mg/kg, iv and 10 mg/kg, po; format: ADME, organism-based; conditions: in vivo
[7] = Oral bioavailability in mouse at 10 mg/kg; format: ADME, organism-based; conditions: in vivo
[8] = biological target: T1, Inhibitor of nuclear factor kappa-B kinase subunit alpha (Homo sapiens, UniProt O15111); assay: Inhibition of IKK1
T1 sequence (O15111 whole entry): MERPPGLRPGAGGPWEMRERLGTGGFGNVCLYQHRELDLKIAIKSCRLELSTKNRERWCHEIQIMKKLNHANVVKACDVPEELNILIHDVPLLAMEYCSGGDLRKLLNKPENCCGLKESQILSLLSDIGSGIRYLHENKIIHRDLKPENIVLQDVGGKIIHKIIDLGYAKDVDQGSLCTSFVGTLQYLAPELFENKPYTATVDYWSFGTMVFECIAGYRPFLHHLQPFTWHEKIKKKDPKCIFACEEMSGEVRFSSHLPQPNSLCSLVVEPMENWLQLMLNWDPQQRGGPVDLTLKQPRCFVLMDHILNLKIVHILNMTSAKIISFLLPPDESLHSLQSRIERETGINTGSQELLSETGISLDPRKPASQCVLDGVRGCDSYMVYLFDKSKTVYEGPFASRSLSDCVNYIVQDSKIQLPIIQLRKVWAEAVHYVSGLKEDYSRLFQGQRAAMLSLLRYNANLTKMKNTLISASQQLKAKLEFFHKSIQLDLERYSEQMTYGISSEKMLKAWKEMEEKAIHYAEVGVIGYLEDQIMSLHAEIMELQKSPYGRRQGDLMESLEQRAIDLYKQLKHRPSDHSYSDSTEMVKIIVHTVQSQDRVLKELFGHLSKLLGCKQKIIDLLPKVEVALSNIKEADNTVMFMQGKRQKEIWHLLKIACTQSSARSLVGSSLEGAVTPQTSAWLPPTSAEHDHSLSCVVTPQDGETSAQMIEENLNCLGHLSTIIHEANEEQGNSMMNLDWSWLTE

[9] = biological target: T2, Cyclin-G-associated kinase (Homo sapiens) (UniProt O14976); assay: Residual activity at GAK at 10 uM relative to control
T2 sequence (whole entry): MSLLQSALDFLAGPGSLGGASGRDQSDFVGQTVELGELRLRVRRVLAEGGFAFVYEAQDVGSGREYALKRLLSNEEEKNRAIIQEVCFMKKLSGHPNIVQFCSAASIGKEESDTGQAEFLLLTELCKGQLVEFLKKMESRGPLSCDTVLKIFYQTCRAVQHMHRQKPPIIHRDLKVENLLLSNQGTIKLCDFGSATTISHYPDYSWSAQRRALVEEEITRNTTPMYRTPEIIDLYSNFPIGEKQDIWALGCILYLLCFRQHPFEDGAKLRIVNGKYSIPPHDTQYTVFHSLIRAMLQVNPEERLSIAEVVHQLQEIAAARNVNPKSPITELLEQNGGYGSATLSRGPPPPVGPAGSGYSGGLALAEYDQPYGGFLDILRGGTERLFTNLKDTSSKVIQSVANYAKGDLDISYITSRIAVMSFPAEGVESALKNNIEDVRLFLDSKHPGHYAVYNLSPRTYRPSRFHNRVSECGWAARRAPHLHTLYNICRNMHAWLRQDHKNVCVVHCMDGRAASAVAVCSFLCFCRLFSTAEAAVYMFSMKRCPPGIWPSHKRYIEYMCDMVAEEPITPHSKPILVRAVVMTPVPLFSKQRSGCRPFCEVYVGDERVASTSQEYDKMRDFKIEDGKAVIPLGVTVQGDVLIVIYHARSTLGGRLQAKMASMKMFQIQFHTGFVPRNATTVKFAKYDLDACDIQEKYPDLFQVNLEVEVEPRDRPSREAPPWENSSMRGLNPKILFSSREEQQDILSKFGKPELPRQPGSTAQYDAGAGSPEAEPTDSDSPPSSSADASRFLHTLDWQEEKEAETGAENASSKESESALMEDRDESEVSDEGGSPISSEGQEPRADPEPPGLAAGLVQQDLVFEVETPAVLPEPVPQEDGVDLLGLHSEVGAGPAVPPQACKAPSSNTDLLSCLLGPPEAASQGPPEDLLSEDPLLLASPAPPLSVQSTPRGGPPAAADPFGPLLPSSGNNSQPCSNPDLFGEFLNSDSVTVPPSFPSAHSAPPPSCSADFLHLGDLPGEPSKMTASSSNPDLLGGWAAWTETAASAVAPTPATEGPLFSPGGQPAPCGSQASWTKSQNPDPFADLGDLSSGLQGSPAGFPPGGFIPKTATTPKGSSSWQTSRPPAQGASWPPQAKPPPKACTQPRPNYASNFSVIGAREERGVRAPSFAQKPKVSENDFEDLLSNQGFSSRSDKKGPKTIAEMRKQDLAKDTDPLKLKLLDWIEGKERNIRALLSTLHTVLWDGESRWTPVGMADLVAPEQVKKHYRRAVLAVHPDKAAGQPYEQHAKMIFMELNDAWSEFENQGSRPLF

[10] = biological target: Mitogen-activated protein kinase 10 (Homo sapiens) (UniProt P53779); assay: Residual activity at JNK3 at 10 uM relative to control
[11] = biological target: Death-associated protein kinase 2 (Homo sapiens) (UniProt Q9UIK4); assay: Residual activity at DAPK2 at 10 uM relative to control
Chain of Death-associated protein kinase 2 (Homo sapiens) (Q9UIK4 whole entry, looked up): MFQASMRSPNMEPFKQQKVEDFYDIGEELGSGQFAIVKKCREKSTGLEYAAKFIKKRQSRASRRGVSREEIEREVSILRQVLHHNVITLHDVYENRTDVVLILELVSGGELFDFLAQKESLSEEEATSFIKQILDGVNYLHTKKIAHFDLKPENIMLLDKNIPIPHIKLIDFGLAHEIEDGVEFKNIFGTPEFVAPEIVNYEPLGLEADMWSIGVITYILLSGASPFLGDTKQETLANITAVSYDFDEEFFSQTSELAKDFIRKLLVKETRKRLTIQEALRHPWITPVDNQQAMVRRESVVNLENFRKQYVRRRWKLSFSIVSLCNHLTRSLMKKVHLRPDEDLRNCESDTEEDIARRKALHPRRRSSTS

Chain of Mitogen-activated protein kinase 10 (Homo sapiens) (P53779 whole entry): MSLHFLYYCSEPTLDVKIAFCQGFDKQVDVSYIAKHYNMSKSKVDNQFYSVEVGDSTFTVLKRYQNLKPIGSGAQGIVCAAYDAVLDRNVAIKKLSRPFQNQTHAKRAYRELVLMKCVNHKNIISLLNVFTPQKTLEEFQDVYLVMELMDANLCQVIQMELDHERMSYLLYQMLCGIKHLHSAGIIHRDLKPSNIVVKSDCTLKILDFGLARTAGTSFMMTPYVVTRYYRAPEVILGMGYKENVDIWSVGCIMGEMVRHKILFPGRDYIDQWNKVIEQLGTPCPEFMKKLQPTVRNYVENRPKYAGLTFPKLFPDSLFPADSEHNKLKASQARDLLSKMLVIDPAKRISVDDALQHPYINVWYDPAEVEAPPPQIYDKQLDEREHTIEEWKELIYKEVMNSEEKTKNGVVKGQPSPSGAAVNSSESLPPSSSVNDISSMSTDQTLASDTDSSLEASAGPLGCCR

- AUC (Rattus norvegicus): 4.63 µM
- AUC (Mus musculus [2]): 3000 nM
- Vd [3]: 1.5 L/kg
- half-life [4]: 42 min
- half-life [5]: 36 min
- Cmax [6]: 1650 nM
- bioavailability [7]: 57%
- IC50 [8]: 420 nM
- residual activity [9]: < 10%
- residual activity [10]: < 10%
Compound: CCNc1nc2sc(-c3cccc([C@H](C)NC(C)=O)c3)nc2c2c1ncn2C
- inhibition (Mus musculus [1]): Dose-dependent effect
- residual activity [11]: < 10%
